Measurements published in ChEMBL document CHEMBL1125654, “New inhibitors of human renin that contain novel replacements at the P2 site” (J Med Chem, 1991).

What was measured:
[1] = Partition coefficient (logD7.4); details: octanol/water
Renin [2] = biological target: T1, Renin (Homo sapiens, UniProt P00797); experiment: Inhibitory activity against monkey plasma renin.; type: cell-free, Cercopithecidae; details: target entry is the homologue from another species
T1 sequence (P00797 whole entry): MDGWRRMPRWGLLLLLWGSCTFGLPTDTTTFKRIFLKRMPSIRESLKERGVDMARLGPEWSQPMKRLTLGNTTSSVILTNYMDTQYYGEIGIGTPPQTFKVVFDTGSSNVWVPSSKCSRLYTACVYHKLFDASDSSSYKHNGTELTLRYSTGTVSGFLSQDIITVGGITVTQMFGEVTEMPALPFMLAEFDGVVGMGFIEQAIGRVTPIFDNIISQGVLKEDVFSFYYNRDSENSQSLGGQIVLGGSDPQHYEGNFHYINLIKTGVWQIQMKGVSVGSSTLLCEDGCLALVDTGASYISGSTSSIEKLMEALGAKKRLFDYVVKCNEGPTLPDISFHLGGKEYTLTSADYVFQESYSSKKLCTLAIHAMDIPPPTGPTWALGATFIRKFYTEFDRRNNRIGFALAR
In short: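 Plasma from salt-depleted, furosemide-treated monkeys (native renin and angiotensinogen) incubated with maleate buffer (pH 6.0), PMSF and inhibitor in DMSO for 60 min at 37 °C. Plasma renin activity was 3–8 ng AI/mL per h. Percent inhibition was taken vs DMSO vehicle tubes, and IC50 from six concentrations by nonlinear regression.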

Renin [3] = biological target: T1, Renin; experiment: Inhibitory activity against human plasma renin; type: cell-free
Cathepsin D = biological target: T2, Cathepsin D (Bos taurus, UniProt P80209); experiment: Inhibitory activity against bovine cathepsin D was determined
T2 sequence (P80209 whole entry): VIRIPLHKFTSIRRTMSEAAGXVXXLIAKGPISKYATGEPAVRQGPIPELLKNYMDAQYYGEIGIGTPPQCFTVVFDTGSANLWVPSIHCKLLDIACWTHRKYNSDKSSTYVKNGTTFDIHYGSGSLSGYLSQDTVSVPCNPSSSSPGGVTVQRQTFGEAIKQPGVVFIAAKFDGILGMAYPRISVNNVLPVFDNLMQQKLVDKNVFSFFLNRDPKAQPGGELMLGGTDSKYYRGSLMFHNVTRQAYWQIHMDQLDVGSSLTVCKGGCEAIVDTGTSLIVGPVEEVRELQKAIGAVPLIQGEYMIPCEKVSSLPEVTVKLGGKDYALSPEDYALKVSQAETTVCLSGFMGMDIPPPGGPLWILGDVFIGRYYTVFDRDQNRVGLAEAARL
In short: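 Bovine cathepsin D activity assayed in duplicate as hydrolysis of bovine hemoglobin (2× crystallized) at pH 3.2, 37 °C. Net absorbance at 280 nm read in acid-precipitated supernatants of inhibited vs uninhibited controls. IC50 from six inhibitor concentrations by nonlinear regression.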

Row | SMILES | logD ([1]; pH 7.4, logD) | IC50 (Renin [2]) [µM] | IC50 (Renin [3]) [µM] | logD ([1]; pH 7.4) | IC50 (Cathepsin D) [µM]
1 | CS/C(=N\CCCCC(NC(=O)C(Cc1cccc2ccccc12)Cc1cccc2ccccc12)C(=O)NC(CC(C)C)[C@@H](O)CC(=O)N1CCOC(CCN)C1)NC#N (stereo partly specified) | 4.67 | 0.09 | – | – | –
2 | C/N=C(\S)NCC#CCC(NC(=O)C(Cc1ccccc1)NS(=O)(=O)N1CCOCC1)C(=O)NC(CC1CCCCC1)[C@@H](O)CC(=O)N1CCOC(CCN)C1 (stereo partly specified) | 2.9 | 0.0033 | – | – | –
3 | CNC(=S)NCCCCC(NC(=O)C(Cc1ccccc1)S(=O)(=O)C(C)(C)C)C(=O)NC(CC1CCCCC1)[C@@H](O)CC(=O)N1CCOC(CCN)C1 (stereo partly specified) | 2.64 | 0.027 | – | – | –
4 | CC(C)CC(NC(=O)C(CCCC/N=C(/N)N[N+](=O)[O-])NC(=O)C(CC(=O)N1CCOCC1)Cc1cccc2ccccc12)[C@@H](O)CC(=O)N1CCOC(CCN)C1 (stereo partly specified) | – | 0.395 | – | 1.95 | –
5 | CCC(C)CNC(=O)C[C@H](O)C(CC(C)C)NC(=O)C(CCCCn1cccc1)NC(=O)C(Cc1cccc2ccccc12)Cc1cccc2ccccc12 (stereo partly specified) | 7.21 | 0.144 | 0.087 | – | –
6 | CCC(C)CNC(=O)C[C@H](O)C(CC(C)C)NC(=O)C(CC#CCNC(C)=O)NC(=O)C(Cc1cccc2ccccc12)Cc1cccc2ccccc12 (stereo in doubt; 55b) | – | 0.041 | 0.029 | 5.06 | –
7 | CCC(C)CNC(=O)C[C@H](O)C(CC(C)C)NC(=O)C(CCCCNC(=O)NC)NC(=O)C(Cc1cccc2ccccc12)Cc1cccc2ccccc12 (stereo partly specified) | 5.63 | 0.044 | 0.029 | – | –
8 | CCC(C)CNC(=O)C[C@H](O)C(CC(C)C)NC(=O)C(C/C=C\CNC(C)=O)NC(=O)C(Cc1cccc2ccccc12)Cc1cccc2ccccc12 (stereo partly specified) | 5.56 | 0.1 | – | – | –
9 | CCC(C)CNC(=O)C[C@H](O)C(CC(C)C)NC(=O)C(CCCCC/N=C(\N)N[N+](=O)[O-])NC(=O)C(Cc1cccc2ccccc12)Cc1cccc2ccccc12 (stereo partly specified) | – | 0.02 | 0.026 | 5.1 | 1.47
10 | N=C(NCC#CCC(NC(=O)C(Cc1cccc2ccccc12)Cc1cccc2ccccc12)C(=O)NC(CC1CCCCC1)[C@@H](O)CC(=O)N1CCOC(CCN)C1)N[N+](=O)[O-] (stereo partly specified) | – | 0.012 | – | 4.73 | –
11 | CC(C)CC(NC(=O)C(CCCCNC(=O)OCc1ccccc1)NC(=O)C(Cc1ccccc1)NS(=O)(=O)N1CCOCC1)C(=O)C(F)(F)C(=O)N1CCOC(CCN)C1 (stereo unspecified) | 2.32 | 0.0033 | – | – | –
12 | CC(=O)NCC#CCC(NC(=O)C(Cc1ccccc1)NS(=O)(=O)N1CCOCC1)C(=O)NC(CC1CCCCC1)[C@@H](O)CC(=O)N1CCOC(CCN)C1 (stereo partly specified) | 2.12 | 0.0005 | – | – | –
13 | NCCC1CN(C(=O)C[C@H](O)C(CC2CCCCC2)NC(=O)C(CC#CCNC=O)NC(=O)C(Cc2cccc3ccccc23)Cc2cccc3ccccc23)CCO1 (stereo partly specified) | 5.44 | 0.0087 | – | – | –
14 | CC(C)(C)OC(=O)NCC#CCC(NC(=O)C(Cc1ccccc1)NS(=O)(=O)N1CCOCC1)C(=O)NC(CC1CCCCC1)[C@@H](O)CC(=O)N1CCOC(CCN)C1 (stereo in doubt; 61a) | – | 0.011 | – | 3.96 | –
15 | CCC(C)CNC(=O)C[C@H](O)C(CC(C)C)NC(=O)C(CCCCNC(N)=O)NC(=O)C(Cc1cccc2ccccc12)Cc1cccc2ccccc12 (stereo partly specified) | 5.31 | 0.089 | 0.05 | – | –
16 | CCC(C)CNC(=O)C[C@H](O)C(CC(C)C)NC(=O)C(CCCCCNC(=S)NC)NC(=O)C(Cc1cccc2ccccc12)Cc1cccc2ccccc12 (stereo partly specified) | 5.41 | 0.039 | 0.04 | – | –
17 | C/N=C(\S)NCCCCC(NC(=O)C(CC(=O)N1CCOCC1)Cc1cccc2ccccc12)C(=O)NC(CC1CCCCC1)[C@@H](O)CC(=O)N1CCOC(CCN)C1 (stereo partly specified) | 1.68 | 0.036 | 0.02 | – | –
18 | CC(C)CC(NC(=O)C(CCCC/N=C(/N)N[N+](=O)[O-])NC(=O)C(Cc1cccc2ccccc12)Cc1cccc2ccccc12)[C@@H](O)CC(=O)N1CCOC(CCN)C1 (stereo partly specified) | – | 0.04 | 0.045 | 4.09 | –
19 | CC(C)CC(NC(=O)C[C@H](O)C(CC(C)C)NC(=O)C(CCCCNC(=N)N[N+](=O)[O-])NC(=O)C(Cc1cccc2ccccc12)Cc1cccc2ccccc12)C(=O)NCc1ccccc1 (stereo partly specified) | – | 0.049 | 0.015 | 5.51 | –
20 | CS/C(=N\CCCCC(NC(=O)C(CC(=O)N1CCOCC1)Cc1cccc2ccccc12)C(=O)NC(CC(C)C)[C@@H](O)CC(=O)N1CCOC(CCN)C1)NC#N (stereo partly specified) | 1.68 | 0.35 | – | – | –
21 | CCC(C)CNC(=O)C[C@H](O)C(CC(C)C)NC(=O)C(CCCn1cccc1)NC(=O)C(Cc1cccc2ccccc12)Cc1cccc2ccccc12 (stereo partly specified) | 7.09 | 0.39 | 0.54 | – | –
22 | CCC(C)CNC(=O)C[C@H](O)C(CC(C)C)NC(=O)C(C/C=C/C/N=C(/S)NC)NC(=O)C(Cc1cccc2ccccc12)Cc1cccc2ccccc12 (stereo partly specified) | 5.23 | 0.026 | 0.041 | – | –
23 | CCC(C)CNC(=O)C[C@H](O)C(CC(C)C)NC(=O)C(CCCCNC(=NC#N)SC)NC(=O)C(Cc1cccc2ccccc12)Cc1cccc2ccccc12 (stereo partly specified) | 5.51 | 0.041 | 0.019 | – | –

Further lines, with some results ahead:

Row | logD ([1]; pH 7.4, logD) | IC50 (Renin [2]) [µM] | IC50 (Renin [3]) [µM] | SMILES | logD ([1]; pH 7.4) | IC50 (Cathepsin D) [µM]
24 | 5.25 | 3.49 | 2.58 | CCC(C)CNC(=O)C[C@H](O)C(CC(C)C)NC(=O)C(CCCCN)NC(=O)C(Cc1cccc2ccccc12)Cc1cccc2ccccc12 (stereo partly specified) | – | –
25 | 7.37 | 0.248 | 0.15 | CCC(C)CNC(=O)C[C@H](O)C(CC(C)C)NC(=O)C(CC#CCNC(=O)OCc1ccccc1)NC(=O)C(Cc1cccc2ccccc12)Cc1cccc2ccccc12 (stereo partly specified) | – | –
26 | 4.4 | 4.15 | > 10 | CCC(C)CNC(=O)C[C@H](O)C(CC(C)C)NC(=O)C(CCNC(C)=O)NC(=O)C(Cc1cccc2ccccc12)Cc1cccc2ccccc12 (stereo partly specified) | – | –
27 | 3.13 | 0.7 | – | CC(C)(C)OC(=O)NCC#CCC(NC(=O)C(Cc1ccccc1)NS(=O)(=O)N1CCOCC1)C(=O)NC(CC1CCCCC1)[C@@H](O)CC(=O)N1CCOC(CCN)C1 (stereo in doubt; 61b) | – | –
28 | 2.93 | 0.0023 | – | C/N=C(\S)NCCCCC(NC(=O)C(Cc1ccccc1)NS(=O)(=O)N1CCOCC1)C(=O)NC(CC1CCCCC1)[C@H](O)C(F)(F)C(=O)N1CCOC(CCN)C1 (stereo partly specified) | – | –
29 | 6.6 | 0.138 | 0.058 | CCC(C)CNC(=O)C[C@H](O)C(CC(C)C)NC(=O)C(CCCCNC(=S)Nc1ccccc1)NC(=O)C(Cc1cccc2ccccc12)Cc1cccc2ccccc12 (stereo partly specified) | – | –
30 | 7.69 | 8 | 2.9 | CC(C)CC(NC(=O)C[C@H](O)C(CC(C)C)NC(=O)C(CCCCNC(=O)OCc1ccccc1)NC(=O)C(Cc1cccc2ccccc12)Cc1cccc2ccccc12)C(=O)NCc1ccccc1 (stereo partly specified) | – | –
31 | 4.38 | 0.036 | 0.0062 | CCC(C)CNC(=O)C[C@H](O)C(CC(C)C)NC(=O)C(CCCCNC(C)=O)NC(=O)C(Cc1cccc2ccccc12)Cc1cccc2ccccc12 (stereo partly specified) | – | –
32 | 5.46 | 0.048 | – | CNC(=S)NCC#CCC(NC(=O)C(Cc1cccc2ccccc12)Cc1cccc2ccccc12)C(=O)NC(CC1CCCCC1)[C@@H](O)CC(=O)N1CCOC(CCN)C1 (stereo partly specified) | – | –
33 | 5.5 | 0.35 | – | CNC(=S)NCCCCC(NC(=O)C(Cc1cccc2ccccc12)Cc1cccc2ccccc12)C(=O)NC(CC(C)C)[C@@H](O)C(F)(F)C(=O)N1CCOC(CCN)C1 (stereo partly specified) | – | –
34 | 5.7 | 2.49 | 9.35 | CCC(C)CNC(=O)C[C@H](O)C(CC(C)C)NC(=O)C(CCNC(=S)NC)NC(=O)C(Cc1cccc2ccccc12)Cc1cccc2ccccc12 (stereo partly specified) | – | –
35 | 6.63 | 0.047 | – | CCC(C)CNC(=O)C[C@H](O)C(CC1CCCCC1)NC(=O)C(CCCC/N=C(/S)NC)NC(=O)C(Cc1cccc2ccccc12)Cc1cccc2ccccc12 (stereo partly specified) | – | 3.2
36 | 2.25 | 0.005 | 0.0054 | NCCC1CN(C(=O)C[C@H](O)C(CC2CCCCC2)NC(=O)C(Cc2c[nH]cn2)NC(=O)C(Cc2ccccc2)NS(=O)(=O)N2CCOCC2)CCO1 (stereo partly specified) | – | –
37 | 4.83 | 10.6 | – | CNC(=S)NCCCCC(NC(=O)C(Cc1cccc2ccccc12)Cc1cccc2ccccc12)C(=O)NC(CC(C)C)[C@@H](O)CC(=O)N(C)OC (stereo partly specified) | – | –
38 | 5.64 | 0.044 | 0.048 | CCC(C)CNC(=O)C[C@H](O)C(CC(C)C)NC(=O)C(CCCCCCN=C(S)NC)NC(=O)C(Cc1cccc2ccccc12)Cc1cccc2ccccc12 (stereo partly specified) | – | –
39 | – | 0.085 | 0.061 | CCC(C)CNC(=O)C[C@H](O)C(CC(C)C)NC(=O)C(Cc1cnc[nH]1)NC(=O)C(Cc1cccc2ccccc12)Cc1cccc2ccccc12 (stereo partly specified) | – | –
